According to ChEMBL document CHEMBL4368894, “Fluorine substituted methoxyphenylalkyl amides as potent melatonin receptor agonists” (Medchemcomm, 2019):
Active and inactive are the calls of the source. No cut-off for these calls is given here.

Experiments:
[1] = target: T1, Melatonin receptor type 1C (Xenopus laevis, UniProt P49219); test: Agonist activity at Melatonin receptor type 1C in Xenopus laevis melanophores assessed as induction of pigment aggregation response by microtiter plate reader based absorbance detection assay
T1 sequence (P49219 whole entry): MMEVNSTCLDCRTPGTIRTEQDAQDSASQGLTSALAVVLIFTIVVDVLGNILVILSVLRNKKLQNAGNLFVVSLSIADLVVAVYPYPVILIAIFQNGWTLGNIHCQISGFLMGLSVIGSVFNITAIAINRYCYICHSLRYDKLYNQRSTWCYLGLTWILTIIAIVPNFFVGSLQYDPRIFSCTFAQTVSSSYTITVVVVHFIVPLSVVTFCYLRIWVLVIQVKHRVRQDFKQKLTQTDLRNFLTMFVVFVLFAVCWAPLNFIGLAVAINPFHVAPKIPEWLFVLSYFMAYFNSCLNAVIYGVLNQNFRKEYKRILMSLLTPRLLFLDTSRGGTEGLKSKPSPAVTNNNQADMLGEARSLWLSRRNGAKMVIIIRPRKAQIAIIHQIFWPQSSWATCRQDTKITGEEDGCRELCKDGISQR
How it was run: (§1)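 Cultured melanophores (about 6-8 x 10³ per well) switched to 0.7 x L-15 medium with 1 mg·mL⁻¹ bovine albumin 1 h before concentration-response runs, in which pigment stays dispersed. Aggregation read as absorbance at 630 nm before and after drug, expressed as fractional change 1-(A_f/A_i). Drugs diluted fresh from 10⁻² M methanol or DMSO stocks; final solvent at most 1% v/v.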

[2] = target: T2, Melatonin receptor type 1C (Xenopus laevis) (UniProt P49219); test: Agonist activity at Melatonin receptor type 1C in Xenopus laevis melanophores assessed as induction of pigment aggregation response by microtiter plate reader based absorbance detection assay relative to melatonin; how it was run: as §1
T2 sequence (whole entry): T1 sequence (P49219 whole entry)

[3] = target: T2, Melatonin receptor type 1C (Xenopus laevis); test: Antagonist activity at Melatonin receptor type 1C in Xenopus laevis melanophores assessed as inhibition of melatonin-induced pigment aggregation response up to 10^-4M pre-incubated 60 mins before melatonin addition by microtiter plate reader based absorbance detection assay
[4] = target: T2, Melatonin receptor type 1C (Xenopus laevis); test: Antagonist activity at Melatonin receptor type 1C in Xenopus laevis melanophores assessed as inhibition of melatonin-induced pigment aggregation response pre-incubated 60 mins before melatonin addition by microtiter plate reader based absorbance detection assay; set-up: concentration or dose not given beside the values
How it was run: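 Melanophores pre-equilibrated 1 h in 0.7 x L-15 medium containing 1 mg·mL⁻¹ bovine albumin. Antagonist (10⁻⁵ M) added 60 min ahead of melatonin, and melatonin concentration-response curves run with and without it. Pigment aggregation read as 630 nm absorbance change, 1-(A_f/A_i). pK_B taken as log(concentration ratio – 1) – log[antagonist]. Solvent at most 1% v/v.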

EC50 [1]	Efficacy [2]	inhibition [3]	inhibition [4]	Compound
0.537 nM	100%	inactive		CCC(=O)NCC(C)(C)c1ccc(F)c(OC)c1
1050 nM	51%		24%	CCC(=O)NCc1ccc(OC)c(F)c1
79.4 nM	100%	inactive		CCCC(=O)NCC(C)(C)c1ccc(OC)c(F)c1
3.89 nM	92%	inactive		COc1cc(CCCNC(C)=O)ccc1F
1950 nM	100%	inactive		COc1ccc(F)c(CNC(C)=O)c1
0.123 nM				COc1ccc2[nH]cc(CCNC(C)=O)c2c1 [MELATONIN]
2880 nM	86%	inactive		CCC(=O)NCc1ccc(F)c(OC)c1
794 nM	100%	inactive		CCC(=O)NCCc1cc(OC)ccc1F
2450 nM	100%	inactive		COc1ccc(F)c(CCNC(C)=O)c1
3.72 nM	100%	inactive		CCC(=O)NCCCc1cc(OC)ccc1F
1350 nM	80%	inactive		CCC(=O)NCCc1ccc(OC)c(F)c1
182 nM	100%	inactive		COc1ccc(F)c(C(C)(C)CNC(C)=O)c1
417 nM	73%		19%	CCCC(=O)NCCCc1ccc(OC)c(F)c1
			100%	CC(=O)NCCc1c(Cc2ccccc2)[nH]c2ccccc12
85.1 nM	100%	inactive		CCC(=O)NCCc1ccc(F)c(OC)c1
0.891 nM	89%	inactive		CCCC(=O)NCCCc1ccc(F)c(OC)c1
81.3 nM	100%	inactive		COc1ccc(C(C)(C)CNC(C)=O)cc1F
661 nM	57%		37%	CCCC(=O)NCc1ccc(OC)c(F)c1
2090 nM	83%	inactive		COc1cc(CNC(C)=O)ccc1F

EC50 [1]	Efficacy [2]	inhibition [3]	inhibition [4]	Compound
251 nM	100%	inactive		CCCC(=O)NCCc1cc(OC)ccc1F
2510 nM	75%	inactive		CCCC(=O)NCc1ccc(F)c(OC)c1
2400 nM	80%	inactive		COc1ccc(CCNC(C)=O)cc1F
275 nM	100%	inactive		COc1cc(CCNC(C)=O)ccc1F
1820 nM	79%	inactive		COc1ccc(CCCNC(C)=O)cc1F
2400 nM	69%		23%	CCC(=O)NCc1cc(OC)ccc1F
97.7 nM	100%	inactive		CCCC(=O)NCC(C)(C)c1cc(OC)ccc1F
1.82 nM	100%	inactive		COc1cc(C(C)(C)CNC(C)=O)ccc1F
9.55 nM	100%	inactive		CCCC(=O)NCCCc1cc(OC)ccc1F
0.0229 nM	100%	inactive		CCCC(=O)NCC(C)(C)c1ccc(F)c(OC)c1
1200 nM	52%		48%	CCCC(=O)NCCc1ccc(OC)c(F)c1
1.1 nM	89%	inactive		CCC(=O)NCCCc1ccc(F)c(OC)c1
1510 nM	77%	inactive		COc1ccc(CNC(C)=O)cc1F
93.3 nM	100%	inactive		CCC(=O)NCC(C)(C)c1ccc(OC)c(F)c1
66.1 nM	100%	inactive		CCCC(=O)NCCc1ccc(F)c(OC)c1
1350 nM	43%		44%	CCCC(=O)NCc1cc(OC)ccc1F
20.4 nM	100%	inactive		COc1ccc(F)c(CCCNC(C)=O)c1
871 nM	78%		8%	CCC(=O)NCCCc1ccc(OC)c(F)c1
269 nM	100%	inactive		CCC(=O)NCC(C)(C)c1cc(OC)ccc1F

Compound	EC50 [1]	Efficacy [2]	inhibition [3]	inhibition [4]
CCCC(=O)NC(C)Cc1ccc(F)c(OC)c1 (stereo not drawn)	105 nM	89%	inactive	
